Data from ChEMBL document CHEMBL4837248, “Discovery and SAR Evolution of Pyrazole Azabicyclo[3.2.1]octane Sulfonamides as a Novel Class of Non-Covalent N-Acylethanolamine-Hydrolyzing Acid Amidase (NAAA) Inhibitors for Oral Administration” (J Med Chem, 2021).
Calls of active or inactive are those of the source. No cut-off for these calls is given here.

Target: T1, N-acylethanolamine-hydrolyzing acid amidase (Homo sapiens) (UniProt Q02083)
T1 sequence (whole entry): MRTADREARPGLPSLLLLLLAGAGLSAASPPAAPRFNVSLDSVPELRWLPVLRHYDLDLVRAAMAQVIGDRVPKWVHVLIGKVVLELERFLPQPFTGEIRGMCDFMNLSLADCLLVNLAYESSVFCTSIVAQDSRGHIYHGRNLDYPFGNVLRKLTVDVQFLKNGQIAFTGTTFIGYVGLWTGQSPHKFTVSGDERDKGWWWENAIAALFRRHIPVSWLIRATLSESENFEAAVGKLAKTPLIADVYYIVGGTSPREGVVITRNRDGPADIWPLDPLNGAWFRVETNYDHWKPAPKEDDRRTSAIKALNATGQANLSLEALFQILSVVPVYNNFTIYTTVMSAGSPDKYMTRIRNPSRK
Assay: Inhibition of recombinant human NAAA expressed in HEK293 cells using PAMCA as fluorogenic substrate at 50 uM preincubated for 30 mins followed by substrate addition and measured after 50 mins by fluorescence assay relative to control
Type: cell-based
Details: not given
How it was run: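 Lysosomal-type enzyme-enriched lysate from HEK-293 cells stably expressing human NAAA (4 μg protein), preincubated 30 min with compound or 5% DMSO in 100 mM citrate/phosphate pH 4.5 with 3.0 mM DTT, 0.1% NP40, 0.05% BSA, 150 mM NaCl. Reaction started with PAMCA substrate (2 μM), run 50 min at 37 °C. Fluorescence read at ex 355/em 460 nm against enzyme-free background.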

inhibition [%]	SMILES
< 10	Cc1n[nH]c(C)c1C(=O)N1CCC(Oc2cnccn2)CC1
< 10	Cc1n[nH]cc1S(=O)(=O)N1CCC(Oc2cnccn2)CC1
< 10	Cc1noc(C)c1S(=O)(=O)N1CCC(Oc2cnccn2)CC1
< 10	Cc1n[nH]c(C)c1S(=O)(=O)N[C@H]1CC[C@H](Oc2cnccn2)CC1
< 10	COc1n[nH]c(C)c1S(=O)(=O)N1CCC(Oc2cnccn2)CC1

The next lines start with the compound.

SMILES	inhibition [%]
Cc1n[nH]c(C)c1S(=O)(=O)N1CCC(Nc2cnccn2)CC1	< 10
Cc1n[nH]c(C)c1S(=O)(=O)N1[C@@H]2CC[C@H]1C[C@H](Oc1cnccn1)C2	< 10
Cc1n[nH]c(C)c1S(=O)(=O)N1CC(Oc2cnccn2)C1	< 10
Cc1n[nH]c(C)c1S(=O)(=O)N1CCC(Cc2cnccn2)CC1	< 10
O=S(=O)(c1cn[nH]c1)N1CCC(Oc2cnccn2)CC1	< 10
Cc1n[nH]c(C)c1S(=O)(=O)N1C[C@H]2CCC[C@@H](C1)[C@H]2Oc1cnccn1	< 10
Cc1nn(C)c(C)c1S(=O)(=O)N1CCC(Oc2cnccn2)CC1	< 10
Cc1cnn(C)c1S(=O)(=O)N1CCC(Oc2cnccn2)CC1	< 10
Cc1n[nH]c(C)c1S(=O)(=O)N1CCC(c2cnccn2)CC1	< 10

Target: T1, N-acylethanolamine-hydrolyzing acid amidase (Homo sapiens)
Assay: Inhibition of ARN14686 probe binding to human NAAA expressed in HEK293 cells preincubated for 2 hrs followed by ARN14686 probe addition and measured after 4 hrs by fluorescence assay
Type: cell-based
Details: time 6.0 hrs
How it was run: (§1)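 Lysosomal enrichment (0.5 mg/mL) from HEK293 cells overexpressing human NAAA was preincubated 2 h at 37 °C with compound at a final 20 μM (2% DMSO); DMSO-only controls were included. ARN14686 probe (20 μM) was then added at 37 °C for 15 min or 4 h. An Alexa Fluor 545 azide was attached by CuSO4/TCEP/TBTA click chemistry (2 h, 25 °C). Read-out was SDS-PAGE in-gel fluorescence at 532 nm, with Coomassie loading control.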

SMILES	inhibition
CCOCc1cnc(O[C@H]2C[C@H]3CC[C@@H](C2)N3S(=O)(=O)c2c(C)n[nH]c2C)cn1	inactive

Target: T1, N-acylethanolamine-hydrolyzing acid amidase (Homo sapiens)
Assay: Inhibition of ARN14686 probe binding to human NAAA expressed in HEK293 cells preincubated for 2 hrs followed by ARN14686 probe addition and measured after 15 mins by fluorescence assay
Type: cell-based
Details: time 135.0 min
How it was run: as §1

SMILES	inhibition
CCOCc1cnc(O[C@H]2C[C@H]3CC[C@@H](C2)N3S(=O)(=O)c2c(C)n[nH]c2C)cn1	Active
